procasp7 counter – activates human procaspase-7, counter-screen for procaspase-3 activators. P55210. recombinant procaspase-7, Ac-DEVD-pNA absorbance 405 nm; D23A/D198A/D206A triple mutant, cannot self-cleave; scale: DMSO 0, 5 µM enzyme 100. activation, % at 8.5 µM. 0.093% of 330,000 active;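 active means percent activation above the screen-wide mean plus 3 SD, cut at about 25% in these data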
Target sequence (P55210 whole entry D23A/D198A/D206A): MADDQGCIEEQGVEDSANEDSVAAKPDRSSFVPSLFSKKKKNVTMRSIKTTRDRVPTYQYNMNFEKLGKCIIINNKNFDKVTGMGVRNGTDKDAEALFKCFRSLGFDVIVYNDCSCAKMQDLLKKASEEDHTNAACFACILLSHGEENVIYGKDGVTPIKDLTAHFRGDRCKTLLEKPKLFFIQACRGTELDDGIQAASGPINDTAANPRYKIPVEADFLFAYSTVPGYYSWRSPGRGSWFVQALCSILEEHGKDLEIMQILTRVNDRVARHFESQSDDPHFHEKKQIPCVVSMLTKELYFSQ
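System: Uncleavable procaspase-7 mutant enzyme; Amount: 2 µM procaspase-7 mutant as dispensed; Schedule: 1 h compound preincubation, 2 h substrate cleavage, 25 °C; Measured by: 405 nm absorbance of p-nitroaniline; Evaluation: percent activation from buffer-corrected 0–120 min absorbance change; Control set: low DMSO alone, high DMSO plus 5 µM PC-7.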
procasp3 activ – procaspase-3 (human) activation; recombinant procaspase-3 D3A, Ac-DEVD-pNA absorbance 405 nm; activation, % at 8.5 µM; 0.11% of 330,000 active;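 active means activation above the mean of all tested compounds plus 3 SD, cut at about 21% in these data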;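 further: 0% = DMSO alone and 100% = DMSO wells spiked with extra 5 µM PC-3 D3A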
Target sequence (P42574 whole entry D9A/D28A/D175A): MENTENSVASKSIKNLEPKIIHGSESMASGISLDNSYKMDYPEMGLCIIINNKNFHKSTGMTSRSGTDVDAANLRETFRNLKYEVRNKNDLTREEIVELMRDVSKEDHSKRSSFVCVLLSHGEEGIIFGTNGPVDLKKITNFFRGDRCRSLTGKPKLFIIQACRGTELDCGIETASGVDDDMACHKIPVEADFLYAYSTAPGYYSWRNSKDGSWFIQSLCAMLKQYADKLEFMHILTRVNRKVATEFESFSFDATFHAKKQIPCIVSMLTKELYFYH
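assay system = Procaspase-3 D3A mutant | signal = absorbance at 405 nm, 0 and 120 min | times = 1 h preincubation plus 2 h reaction at 25 °C | repeats = single replicate | read-out = % activation between DMSO and enzyme-spiked controls | medium = Zinc-free HEPES saline buffer with Triton X-100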
AHR act – human AHR activation. 2.5% of 320,000 active. AHR-responsive luciferase reporter cells, luminescence. activation, % at 5 µM. P35869; in the data active means activation above about 47%;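 further: 0% = vehicle wells and 100% = reference agonist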
PolyA inh – inhibitors of polyadenylation in S. cerevisiae; 0.02% of 300,000 active; S. cerevisiae SKY197-pL101 polyadenylation reporter, beta-gal luminescence; efflux-impaired pdr1/pdr3 knockout yeast; score 100 = 6 SD above DMSO; activity score, % at 12 µM;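 active means lowest replicate activity score at least 50, where 100 means six control SD above control mean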;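 further: yeast exposed to compound for 9 h at 30 °C; higher score means more reporter readthrough which indicates perturbed polyadenylation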
The depositor's hits bear a star. Compounds with a hit are over-represented: about 2.6% of the library has one in this group of screens.

COc1ccc(S(=O)(=O)Nc2cc(SCC(=O)O)c(O)c3ccccc23)cc1 was read as procasp7 counter -40.9, procasp3 activ -17.9, AHR act 66.3* and PolyA inh -10.1.
For COc1ccc(-c2noc(-c3cc4ccccc4oc3=O)n2)cc1 the results were procasp7 counter -1.6, procasp3 activ -3.5, AHR act -2.2 and PolyA inh 6.6.
`COc1ccccc1-c1nc(C#N)c(NCCCn2ccnc2)o1` gave procasp7 counter 2.4, procasp3 activ -5.7, AHR act 70.3* and PolyA inh 7.5.
Screening COc1ccccc1CNC(=O)CSc1ccsc1[N+](=O)[O-] returned procasp7 counter 2.6, procasp3 activ 7.9, AHR act 14.9 and PolyA inh -5.5.
CCOC(=O)/C(=C/c1cn(C)c2ccccc12)NC(=O)c1ccccc1 was read as procasp7 counter 0.0, procasp3 activ 10.7, AHR act 49.3* and PolyA inh 14.7.
CN(C)C(=O)Cn1cnc2c(cnn2-c2ccc(F)cc2)c1=O was read as procasp7 counter -2.1, procasp3 activ -12.0, AHR act -1.0 and PolyA inh 13.8.
For COc1ccc(-n2ccc(=O)c(C(=O)O)n2)c(OC)c1 the results were procasp7 counter 0.2, procasp3 activ 1.8, AHR act -0.6 and PolyA inh -3.3.
For Cc1nc(NC(=O)c2ccco2)sc1-c1csc(Nc2ccc(Cl)cc2)n1 the results were procasp7 counter -6.0, procasp3 activ -7.5, AHR act 75.4* and PolyA inh -5.4.
`O=C(/C=C/c1cccs1)N1CCc2ccccc21` gave procasp7 counter -3.2, procasp3 activ -2.7, AHR act 54.1* and PolyA inh -15.1.
For Fc1cccc(/C=N/Nc2nncc3ccccc23)c1 the results were procasp7 counter -4.6, procasp3 activ -0.8, AHR act 55.3* and PolyA inh 1.1.
Screening Cc1ccc(-n2nc3c(=O)n(C(C)C(=O)NC4CC4)nc(C)c3c2C)cc1 (stereo not drawn) returned procasp7 counter 6.3, procasp3 activ 4.0, AHR act 1.6 and PolyA inh -7.2.
COc1ccccc1Cn1c(/C=C/c2ccccc2)nc2ccccc21 was read as procasp7 counter -3.9, procasp3 activ 6.5, AHR act 63.9* and PolyA inh -19.6.
Screening O=[N+]([O-])c1cccc(/C=N/Nc2nc(C(Cl)(Cl)Cl)nc3ccccc23)c1 returned procasp7 counter 6.7, procasp3 activ -6.9, AHR act 54.1* and PolyA inh -0.2.
CCCCn1c(N)c(N(CCOC)C(=O)COC(=O)COc2ccc(CC)cc2)c(=O)[nH]c1=O was read as procasp7 counter 6.3, procasp3 activ -1.1, AHR act -0.9 and PolyA inh 0.0.
For Cc1cccc(NC(=O)c2ccccc2OCC(=O)N2CCOCC2)c1C the results were procasp7 counter -2.8, procasp3 activ 11.2, AHR act -1.3 and PolyA inh -9.0.
`O=C1NC(N2CCOCC2)=N/C1=C/c1ccc2c(c1)OCO2` gave procasp7 counter 12.9, procasp3 activ 4.9, AHR act 54.0* and PolyA inh -3.5.
For C(=C\n1nnc2ccccc21)/c1ccccn1 the results were procasp7 counter -7.9, procasp3 activ 7.4, AHR act 43.6 and PolyA inh -6.8.
For COc1ccc(C)cc1N(CC(=O)NCCSCc1cccc(Cl)c1)S(C)(=O)=O the results were procasp7 counter 5.2, procasp3 activ 3.7, AHR act -0.2 and PolyA inh -12.1.
`Cc1cc(C)c2nc(/N=C(\N)NC(=O)c3ccccc3)nc(C)c2c1` gave procasp7 counter 2.8, procasp3 activ 8.3, AHR act 24.9 and PolyA inh 0.7.
`CCN1c2ccccc2NC2C1C(C(C)=O)C(=O)N2c1ccc(Cl)cc1` (stereo not drawn) gave procasp7 counter -9.2, procasp3 activ 0.0, AHR act 82.9* and PolyA inh -16.9.
C[C@@H]1CN([C@H](C)CO)C(=O)c2cc(NS(=O)(=O)c3cn(C)cn3)ccc2O[C@@H]1CN(C)S(C)(=O)=O was read as procasp7 counter 1.9, procasp3 activ 4.6 and AHR act -0.8.
Screening Cc1ccc(-c2nnn3c2nc(Cl)c2ccccc23)cc1 returned PolyA inh -0.1.
`COc1ccc(C(=O)Nc2ncc(C)s2)cc1S(=O)(=O)N1CCOCC1` gave procasp7 counter 2.7, procasp3 activ -12.6 and AHR act 8.0.
`CN1CCSc2ccc(C(=O)NCc3ccccc3F)cc21` gave procasp7 counter -8.7, procasp3 activ -6.9, AHR act 78.1* and PolyA inh 8.1.
`O=[N+]([O-])c1cccc(-c2nc(-c3ccccn3)no2)c1` gave procasp7 counter 3.0, procasp3 activ 2.5, AHR act 67.8* and PolyA inh -10.4.
CC(=O)N1N=C2c3ccccc3CCC2C1c1cccs1 (stereo not drawn) was read as procasp7 counter 2.1, procasp3 activ 7.6, AHR act 59.9* and PolyA inh -23.8.
`Cc1cc(C)c2c(N)c(C(=O)Nc3nccs3)sc2n1` gave procasp7 counter -1.2, procasp3 activ -7.9, AHR act 70.7* and PolyA inh -20.1.
For C(=C\c1ccc2ccccc2n1)/c1ccccc1 the results were procasp7 counter 5.2, procasp3 activ 6.1, AHR act 41.4 and PolyA inh -22.7.
`Cc1cc2nc3c(=O)n(CCc4ccccc4)c(=O)[nH]c3nc2cc1N` gave procasp7 counter -22.1, procasp3 activ -25.3, AHR act 8.2 and PolyA inh 7.6.
For O=C(Nc1cccc(-c2csc(Nc3ccccc3)n2)c1)c1cc([N+](=O)[O-])cc(C(F)(F)F)c1 the results were procasp7 counter 2.4, procasp3 activ 3.0, AHR act 31.1 and PolyA inh -11.1.
`CCN(CC)c1ccc(/C=N/NC(=O)c2c[nH]c3ccccc23)cc1` gave procasp7 counter -9.4, procasp3 activ 3.6, AHR act 50.5* and PolyA inh -11.4.
Cc1cccc(NC(=O)CNC(=O)c2ccc3c(c2)OCO3)n1 was read as procasp7 counter 5.9, procasp3 activ 2.0, AHR act 50.1* and PolyA inh -1.4.
CN(CC(=O)Nc1ccc(F)cc1)C(=O)COc1ccccc1Cc1ccccc1 was read as procasp7 counter 2.5, procasp3 activ 7.8, AHR act 0.9 and PolyA inh 0.9.
Screening Cc1ccccc1NC(=O)c1c(C)nc(SCC(=O)OCc2ccccc2)c(C#N)c1-c1ccc(F)cc1 returned procasp7 counter 3.3, procasp3 activ 7.6, AHR act -1.4 and PolyA inh 13.8.
`CC(=O)c1cc2c(cc1NC(=O)C1CN(C(C)=O)c3ccccc3O1)OCO2` (stereo not drawn) gave procasp7 counter 2.3, procasp3 activ -3.7 and AHR act 52.6*.
Screening c1ccc2c(c1)ccc1nnc(SCc3ccc4c(c3)OCO4)n12 returned procasp7 counter 8.4, procasp3 activ 2.3, AHR act 65.4* and PolyA inh -5.9.

Screening results (PubChem BioAssay)
